In ChEMBL document CHEMBL1131501, “Cytotoxic activities of Mannich bases of chalcones and related compounds” (J Med Chem, 1998):

What was measured:
Assay type in all cases: functional, cell-based
Homo sapiens [1] = organism: Homo sapiens; assay: Concentration required to inhibit 50% growth of human Molt 4/C8 T-lymphocyte cells; conditions: Molt4/C8
Homo sapiens [2] = organism: Homo sapiens; assay: Concentration required to inhibit 50% growth of Human CEM T-lymphocytes cells; conditions: CCRF-CEM
L1210 = assay: Concentration required to inhibit 50% growth of L1210 leukemia cells; conditions: Mus musculus
P388 = assay: Inhibition of proliferation of murine P388 cells; conditions: Mus musculus
Tumor Cell line = assay: Evaluation for cytotoxicity to human tumor cell lines.
Method in brief: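 Panel of about 55-60 human tumor lines (leukemia, melanoma, non-small cell lung, colon, CNS, ovarian, renal, prostate, breast) exposed to 10⁻⁸ to 10⁻⁴ M. Growth inhibition was read as intact-cell recovery relative to vehicle control after 48 h.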

Row | Structure (SMILES) | IC50 (Homo sapiens [1]) | IC50 (Homo sapiens [2]) | IC50 (L1210) | IC50 (P388) | IC50 (Tumor Cell line)
1 | COc1ccc(/C=C/C(=O)c2ccc(OC(=O)/C=C/c3ccccc3)cc2)cc1 | 27.9 µM | 10.8 µM | 39.5 µM | 10.2 µM | 
2 | O=C(/C=C/c1ccc([N+](=O)[O-])cc1)c1ccc(O)cc1 | 5.94 µM | 2.23 µM | 7.32 µM | 13.1 µM | 
3 | COc1ccc(/C=C/C(=O)c2ccc(O)cc2)cc1 | 27.9 µM | 5.9 µM | 32.2 µM | 8.7 µM | 
4 | O=C(/C=C/c1ccccc1Cl)c1ccc(O)cc1 | 18.2 µM | 13.9 µM | 24.5 µM | 6.85 µM | 
5 | O=C(/C=C/c1ccc(O)cc1)c1ccc(Cl)c(Cl)c1 | 10.8 µM | 20 µM | 33.8 µM | 8.53 µM | 
6 | O=C(/C=C/c1ccc(Cl)cc1Cl)c1ccc(O)cc1 | 13.9 µM | 10.2 µM | 25.2 µM | 7.89 µM | 
7 | O=C(/C=C/c1ccc(/C=C/C(=O)c2ccc(O)cc2)cc1)c1ccc(O)cc1 | 30.3 µM | 78.6 µM | 395 µM | 0.564 µM | 93.3 µM
8 | CN(C)Cc1cc(C(=O)/C=C/c2cc(F)ccc2F)cc(CN(C)C)c1O | 15.4 µM | 2.91 µM | 15.9 µM | 8.86 µM | 
9 | CN(C)Cc1cc(/C=C/C(=O)c2ccc(Br)cc2)cc(CN(C)C)c1O | 39.2 µM | 21.9 µM | 32.3 µM | 15.1 µM | 
10 | COc1ccc(/C=C/C(=O)c2cc(CN(C)C)c(O)c(CN(C)C)c2)cc1 | 25.3 µM | 14.8 µM | 25.8 µM | 44.1 µM | 29.5 µM
11 | CN(C)Cc1cc(C(=O)/C=C/c2ccccc2)cc(CN(C)C)c1O | 20.7 µM | 19.6 µM | 17.7 µM | 29.6 µM | 21.9 µM
12 | CN(C)Cc1cc(C(=O)/C=C/c2ccc(C(F)(F)F)cc2)cc(CN(C)C)c1O | 8.3 µM | 1.56 µM | 8.14 µM | 3.67 µM | 
13 | O=C(/C=C/c1ccccc1)c1cc(CN2CCOCC2)c(O)c(CN2CCOCC2)c1 | 17.2 µM | 6.11 µM | 15.7 µM | 10.3 µM | 14.5 µM
14 | CN(C)Cc1cc(C(=O)/C=C/c2ccccc2Cl)cc(CN(C)C)c1O | 7.13 µM | 8.08 µM | 6.84 µM | 13.2 µM | 9.55 µM
15 | CN(C)Cc1cc(C(=O)/C=C/c2ccc(/C=C/C(=O)c3cc(CN(C)C)c(O)c(CN(C)C)c3)cc2)cc(CN(C)C)c1O |  |  |  |  | 26.9 µM
16 | CN(C)Cc1cc(C(=O)/C=C/c2ccc(F)cc2)cc(CN(C)C)c1O | 17.2 µM | 13.8 µM | 16.9 µM | 26.9 µM | 20 µM
17 | CN(C)Cc1cc(C(=O)/C=C/c2ccc(Br)cc2)cc(CN(C)C)c1O | 8.42 µM | 4.78 µM | 7.09 µM | 10.9 µM | 6.31 µM
18 | CN(C)Cc1cc(/C=C/C(=O)c2ccc(Cl)c(Cl)c2)cc(CN(C)C)c1O | 12.4 µM | 10.4 µM | 9.32 µM | 5.45 µM | 
19 | Cc1ccc(/C=C/C(=O)c2cc(CN(C)C)c(O)c(CN(C)C)c2)cc1 | 40.2 µM | 35.2 µM | 40.1 µM | 30.8 µM | 17.8 µM
20 | CN(C)Cc1cc(C(=O)/C=C/c2ccc(Cl)cc2Cl)cc(CN(C)C)c1O | 5.74 µM | 4.87 µM | 5.28 µM | 5.44 µM | 3.09 µM
21 | CN(C)Cc1cc(C(=O)/C=C/c2ccc(Cl)cc2)cc(CN(C)C)c1O | 8.41 µM | 6.48 µM | 8.33 µM | 13.7 µM | 10 µM
22 | CN(C)Cc1cc(C(=O)/C=C/c2ccc(O)cc2)cc(CN(C)C)c1O | 44.3 µM | 39.1 µM | 54 µM | > 50 µM | 39.8 µM

Row | Structure (SMILES) | IC50 (Homo sapiens [1]) | IC50 (Homo sapiens [2]) | IC50 (L1210) | IC50 (P388) | IC50 (Tumor Cell line)
23 | CN(C)Cc1cc(C(=O)/C=C/c2c(F)cccc2Cl)cc(CN(C)C)c1O | 7.92 µM | 7.74 µM | 8.29 µM |  | 9.12 µM
24 | CN(C)Cc1cc(C(=O)/C=C/c2ccc([N+](=O)[O-])cc2)cc(CN(C)C)c1O | 4.82 µM | 1.75 µM | 8.73 µM | 17.7 µM | 8.91 µM
25 | CN(C)Cc1cc(C(=O)/C=C/c2ccc(Cl)c(Cl)c2)cc(CN(C)C)c1O | 6.99 µM | 2.48 µM | 2.49 µM | 5.09 µM | 2.35 µM
26 | CN(C)Cc1cc(C(=O)/C=C/c2cccc(Cl)c2)cc(CN(C)C)c1O | 5.75 µM | 2.68 µM | 5.96 µM | 8.66 µM | 4.68 µM
27 | CN(C)Cc1cc(C(=O)/C=C/c2c(Cl)cccc2Cl)cc(CN(C)C)c1O | 5.38 µM | 4.33 µM | 3.83 µM | 5.92 µM | 5.88 µM
28 | CN(C)Cc1cc(/C=C/C(=O)c2ccccc2)cc(CN(C)C)c1O | 98 µM | 22.1 µM | 108 µM | > 50 µM | 
29 | O=C(/C=C/c1ccc(Br)cc1)c1ccc(O)cc1 | 6.07 µM | 1.98 µM | 13.2 µM | 16.6 µM | 
30 | O=C(/C=C/c1ccc(Cl)cc1)c1ccc(O)cc1 | 6.91 µM | 3.47 µM | 9.07 µM | 3.67 µM | 
31 | O=C(/C=C/C=C/c1ccccc1)c1ccc(O)cc1 | 30.8 µM | 10 µM | 33.8 µM | 8.83 µM | 
32 | O=C(/C=C/c1cccc(Cl)c1)c1ccc(O)cc1 | 6.8 µM | 5.4 µM | 21.2 µM | 2.82 µM | 
33 | O=C(/C=C/c1ccc(Cl)c(Cl)c1)c1ccc(O)cc1 | 5.66 µM | 1.71 µM | 13.1 µM | 11.7 µM | 
34 | O=C(/C=C/c1cc(F)ccc1F)c1ccc(O)cc1 | 7.88 µM | 3.57 µM | 12.2 µM | 0.864 µM | 
35 | O=C(/C=C/c1ccccc1)Oc1ccc(C(=O)/C=C/c2ccc(Cl)cc2)cc1 | 220 µM | 45.3 µM | 265 µM | 3.82 µM | 
36 | Cc1ccc(/C=C/C(=O)c2ccc(O)cc2)cc1 | 25.4 µM | 11.3 µM | 24.7 µM | 5.51 µM | 
37 | O=C(/C=C/c1c(Cl)cccc1Cl)c1ccc(O)cc1 | 5.15 µM | 1.36 µM | 5.15 µM | 3.17 µM | 
38 | O=C(/C=C/c1ccc(C(F)(F)F)cc1)c1ccc(O)cc1 | 6.33 µM | 1.88 µM | 13 µM | 2.49 µM | 
39 | O=C(/C=C/c1ccccc1)Oc1ccc(C(=O)/C=C/c2ccccc2)cc1 | 39.2 µM | 13.2 µM | 46.5 µM | 4.62 µM | 
40 | O=C(/C=C/c1ccc(F)cc1)c1ccc(O)cc1 | 16.1 µM | 3.3 µM | 15.7 µM | 8.55 µM | 
41 | N[C@@H](Cc1ccc(N(CCCl)CCCl)cc1)C(=O)O |  |  |  |  | 26.3 µM
42 | O=C(/C=C/c1ccccc1)c1ccc(O)cc1 [4'-HYDROXYCHALCONE] | 13.1 µM | 14.7 µM | 23.5 µM | 3.12 µM | 
43 | O=C(/C=C/c1ccc(O)cc1)c1ccccc1 [4-HYDROXYCHALCONE] | 8.58 µM | 9.31 µM | 37.9 µM | 14.3 µM | 
44 | O=C(/C=C/c1ccccc1)c1ccccc1 [CHALCONE] | 12.7 µM | 12.5 µM | 41.4 µM | 9.63 µM | 8.32 µM
